# According to PMC9389373 (RSC Advances, 2022):
# Assays:
# MCF-7 = test: MTT cytotoxicity assay, MCF-7; assay type: cell-based; conditions: Homo sapiens, MCF7, read-out: IC50, μM MCF-7
# How it was run: (§1)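 Cells came from the National Cancer Institute, Cairo, and were grown in RPMI-1640 with L-glutamine, 10% FBS and 1% penicillin-streptomycin at 37 °C, 5% CO2. Plated in triplicate in 96-well plates (5 × 10^4 cells). Next day, exposed to test compound at 0.01, 0.1, 1, 10 and 100 μM (48 h stated for MDA-MB-231 and MCF-10A). MTT added for 3 h; absorbance read; viability relative to control; IC50 derived.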
# MDA-MB-231 = test: MTT cytotoxicity assay, MDA-MB-231; assay type: cell-based; conditions: read-out: IC50, μM MDA-MB-231, average of three independent trials
# How it was run: as §1
# PARP-1 = PARP-1 (Homo sapiens, UniProt P09874); test: PARP-1 enzyme inhibition assay; assay type: biochemical
# Chain of PARP-1 (P09874 whole entry): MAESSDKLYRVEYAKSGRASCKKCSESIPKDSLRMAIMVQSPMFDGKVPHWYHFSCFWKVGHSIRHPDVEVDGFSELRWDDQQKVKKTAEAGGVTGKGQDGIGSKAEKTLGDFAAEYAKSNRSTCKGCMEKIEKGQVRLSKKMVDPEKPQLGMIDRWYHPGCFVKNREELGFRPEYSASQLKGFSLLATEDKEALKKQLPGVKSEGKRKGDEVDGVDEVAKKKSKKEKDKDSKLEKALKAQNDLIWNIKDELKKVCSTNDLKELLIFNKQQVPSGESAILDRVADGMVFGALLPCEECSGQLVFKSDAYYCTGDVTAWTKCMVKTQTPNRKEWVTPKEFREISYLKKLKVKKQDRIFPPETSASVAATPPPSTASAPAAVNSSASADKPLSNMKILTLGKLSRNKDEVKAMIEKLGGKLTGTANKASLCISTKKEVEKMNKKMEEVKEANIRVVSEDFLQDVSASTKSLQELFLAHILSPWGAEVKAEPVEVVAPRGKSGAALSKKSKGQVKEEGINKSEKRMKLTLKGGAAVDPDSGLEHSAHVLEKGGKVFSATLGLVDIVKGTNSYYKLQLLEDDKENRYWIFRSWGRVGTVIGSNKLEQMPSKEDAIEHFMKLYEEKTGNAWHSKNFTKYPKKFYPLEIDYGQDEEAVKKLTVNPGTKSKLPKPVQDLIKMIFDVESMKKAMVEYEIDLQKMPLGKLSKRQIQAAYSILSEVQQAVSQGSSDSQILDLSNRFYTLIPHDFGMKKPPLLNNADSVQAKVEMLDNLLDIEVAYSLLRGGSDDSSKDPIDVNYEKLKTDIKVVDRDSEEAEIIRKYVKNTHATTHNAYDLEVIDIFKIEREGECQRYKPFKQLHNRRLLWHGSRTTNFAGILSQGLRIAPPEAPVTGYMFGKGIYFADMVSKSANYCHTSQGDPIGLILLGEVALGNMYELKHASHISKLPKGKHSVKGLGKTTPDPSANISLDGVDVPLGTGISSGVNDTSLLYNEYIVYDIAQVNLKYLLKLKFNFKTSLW
# EGFR = EGFR (Homo sapiens, UniProt P00533); test: EGFR inhibition, ADP-Glo kinase assay; assay type: biochemical
# Chain of EGFR (P00533 25-1210): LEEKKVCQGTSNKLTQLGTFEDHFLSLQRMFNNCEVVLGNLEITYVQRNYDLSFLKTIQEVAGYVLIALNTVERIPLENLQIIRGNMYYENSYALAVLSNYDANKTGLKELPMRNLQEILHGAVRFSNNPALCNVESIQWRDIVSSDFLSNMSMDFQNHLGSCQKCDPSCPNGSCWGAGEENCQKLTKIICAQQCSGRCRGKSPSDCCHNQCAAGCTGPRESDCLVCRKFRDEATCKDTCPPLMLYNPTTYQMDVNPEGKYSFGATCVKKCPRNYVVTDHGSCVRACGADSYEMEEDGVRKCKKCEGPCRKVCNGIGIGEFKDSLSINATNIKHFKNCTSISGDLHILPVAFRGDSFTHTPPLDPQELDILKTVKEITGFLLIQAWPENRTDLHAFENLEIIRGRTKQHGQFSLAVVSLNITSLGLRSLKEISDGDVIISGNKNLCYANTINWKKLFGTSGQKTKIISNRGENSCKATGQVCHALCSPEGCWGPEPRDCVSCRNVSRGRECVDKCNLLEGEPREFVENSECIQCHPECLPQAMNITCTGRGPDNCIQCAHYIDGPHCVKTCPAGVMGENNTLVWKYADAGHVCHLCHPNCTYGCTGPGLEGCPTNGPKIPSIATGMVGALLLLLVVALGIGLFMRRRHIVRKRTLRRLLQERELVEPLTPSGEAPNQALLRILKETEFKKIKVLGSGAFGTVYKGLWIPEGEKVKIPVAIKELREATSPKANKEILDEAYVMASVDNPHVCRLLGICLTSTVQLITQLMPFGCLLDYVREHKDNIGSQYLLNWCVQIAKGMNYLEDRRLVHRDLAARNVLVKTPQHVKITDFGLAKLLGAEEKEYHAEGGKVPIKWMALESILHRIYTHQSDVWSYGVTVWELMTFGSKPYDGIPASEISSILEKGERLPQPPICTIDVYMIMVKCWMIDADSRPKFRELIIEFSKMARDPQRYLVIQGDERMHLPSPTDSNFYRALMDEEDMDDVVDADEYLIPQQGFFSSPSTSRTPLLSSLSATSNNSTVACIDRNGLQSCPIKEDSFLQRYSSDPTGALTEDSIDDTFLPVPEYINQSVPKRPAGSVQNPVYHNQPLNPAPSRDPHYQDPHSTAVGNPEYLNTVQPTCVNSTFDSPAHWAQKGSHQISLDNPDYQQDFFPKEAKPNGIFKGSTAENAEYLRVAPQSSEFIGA
# MCF-10A = test: MTT cytotoxicity assay, normal breast cells MCF-10A; assay type: cell-based; conditions: Homo sapiens
# How it was run: as §1
# MDA-MB-231 cells [1] = test: Annexin V/PI staining flow cytometry, apoptosis-necrosis assessment; assay type: cell-based; conditions: 8i at 0.12 μM, 48 h
# How it was run: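 MDA-MB-231 cells seeded overnight in 6-well plates (3–5 × 10^5 cells/well), then exposed to test compound for 48 h. Stained 30 min in the dark in Annexin binding buffer (25 mM CaCl2, 1.4 M NaCl, 0.1 M Hepes/NaOH, pH 7.4) with Annexin V-FITC (1:100) and PI (10 μg mL−1). Analysed by flow cytometry: Q1 necrosis, Q2 late apoptosis, Q4 early apoptosis.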
# MDA-MB-231 cells [2] = test: DNA-aided cell cycle analysis by flow cytometry; assay type: cell-based; conditions: 8i at 0.12 μM, 48 h; control 9.83%
# MDA-MB-231 cells [3] = test: RT-PCR gene expression of apoptosis-related genes; assay type: cell-based; conditions: 8i at 0.12 μM, 48 h, untreated control = 1
# [4] = five concentrations, sigmoidal nonlinear regression
structure (smiles),measurement,setting,value
"O=C(COc1ccc(C2=Nn3c(nnc3-c3ccccc3)SC2)cc1)NCCNC(=O)COc1ccc(C2=Nn3c(nnc3-c3ccccc3)SC2)cc1 [8a, N,N′-(Ethane-1,2-diyl)bis(2-(4-(3-phenyl-7H-[1,2,4]triazolo[3,4-b][1,3,4]thiadiazin-6-yl)phenoxy)acetamide)]",IC50,MCF-7,≥ 50 µM
"O=C(COc1ccc(C2=Nn3c(Cc4ccccc4)nnc3SC2)cc1)NCCNC(=O)COc1ccc(C2=Nn3c(Cc4ccccc4)nnc3SC2)cc1 [8b, N,N′-(Ethane-1,2-diyl)bis(2-(4-(3-benzyl-7H-[1,2,4]triazolo[3,4-b][1,3,4]thiadiazin-6-yl)phenoxy)acetamide)]",IC50,MCF-7,26.1 µM
"O=C(COc1ccccc1C1=Nn2c(nnc2-c2ccccc2)SC1)NCCNC(=O)COc1ccccc1C1=Nn2c(nnc2-c2ccccc2)SC1 [8c, N,N′-(Ethane-1,2-diyl)bis(2-(2-(3-phenyl-7H-[1,2,4]triazolo[3,4-b][1,3,4]thiadiazin-6-yl)phenoxy)acetamide)]",IC50,MCF-7,16.1 µM
"Cc1nnc2n1N=C(c1ccccc1OCC(=O)NCCNC(=O)COc1ccccc1C1=Nn3c(C)nnc3SC1)CS2 [8d, N,N′-(Ethane-1,2-diyl)bis(2-(2-(3-methyl-7H-[1,2,4]triazolo[3,4-b][1,3,4]thiadiazin-6-yl)phenoxy)acetamide)]",IC50,MCF-7,2.14 µM
same,IC50,MDA-MB-231,0.421 µM
same,IC50,PARP-1,0.0199 µM
same,"IC50, nM PARP-1",PARP-1; [4],poor inhibitory activities
same,IC50,EGFR,0.124 µM
same,"IC50, nM EGFR",EGFR; [4],poor inhibitory activities
"O=C(COc1ccc(C2=Nn3c(nnc3-c3ccccc3)SC2)cc1)NCCCNC(=O)COc1ccc(C2=Nn3c(nnc3-c3ccccc3)SC2)cc1 [8e, N,N′-(Propane-1,3-diyl)bis(2-(4-(3-phenyl-7H-[1,2,4]triazolo[3,4-b][1,3,4]thiadiazin-6-yl)phenoxy)acetamide)]",IC50,MCF-7,12.7 µM
"Cc1nnc2n1N=C(c1ccc(OCC(=O)NCCCNC(=O)COc3ccc(C4=Nn5c(C)nnc5SC4)cc3)cc1)CS2 [8f, N,N′-(Propane-1,3-diyl)bis(2-(4-(3-methyl-7H-[1,2,4]triazolo[3,4-b][1,3,4]thiadiazin-6-yl)phenoxy)acetamide)]",IC50,MCF-7,7.12 µM
"O=C(COc1ccccc1C1=Nn2c(nnc2-c2ccccc2)SC1)NCCCNC(=O)COc1ccccc1C1=Nn2c(nnc2-c2ccccc2)SC1 [8g, N,N′-(Propane-1,3-diyl)bis(2-(2-(3-phenyl-7H-[1,2,4]triazolo[3,4-b][1,3,4]thiadiazin-6-yl)phenoxy)acetamide)]",IC50,MCF-7,11.2 µM
"O=C(COc1ccccc1C1=Nn2c(Cc3ccccc3)nnc2SC1)NCCCNC(=O)COc1ccccc1C1=Nn2c(Cc3ccccc3)nnc2SC1 [8h, N,N′-(Propane-1,3-diyl)bis(2-(2-(3-benzyl-7H-[1,2,4]triazolo[3,4-b][1,3,4]thiadiazin-6-yl)phenoxy)acetamide)]",IC50,MCF-7,21.1 µM
same,IC50,MDA-MB-231,≥ 50 µM
"Cc1nnc2n1N=C(c1ccccc1OCC(=O)NCCCNC(=O)COc1ccccc1C1=Nn3c(C)nnc3SC1)CS2 [8i, N,N′-(Propane-1,3-diyl)bis(2-(2-(3-methyl-7H-[1,2,4]triazolo[3,4-b][1,3,4]thiadiazin-6-yl)phenoxy)acetamide)]",IC50,MCF-7,1.31 µM
same,IC50,"MCF-10A; 48 h, read-out: IC50 MCF-10A",52.4 µM
same,inhibition at 100 µM,MCF-10A; read-out: cell inhibition,~90%
same,IC50,EGFR,0.0647 µM
same,"necrosis, fold compared to control",MDA-MB-231 cells [1],3.14 fold
same,"total apoptosis, fold compared to control",MDA-MB-231 cells [1],38 fold
same,late apoptosis (Q2),MDA-MB-231 cells [1]; control 0.18%,19.51%
same,early apoptosis (Q4),MDA-MB-231 cells [1]; control 0.63%,11.23%
same,total apoptotic cell death,MDA-MB-231 cells [1]; control 0.81%,30.74%
same,necrosis (Q1),MDA-MB-231 cells [1]; control 1.3%,4.08%
same,cell population at G2/M,MDA-MB-231 cells [2],24.04%
same,"Bcl-2 gene level, fold change",MDA-MB-231 cells [3]; decrease,0.35 fold
same,"Bax gene level, fold change",MDA-MB-231 cells [3]; increase,4.46 fold
same,"P53 gene level, fold change",MDA-MB-231 cells [3]; increase,4.8 fold
same,"caspase-3 gene level, fold change",MDA-MB-231 cells [3]; increase,3.9 fold
same,"caspase-8 gene level, fold change",MDA-MB-231 cells [3]; increase,6.36 fold
same,"caspase-9 gene level, fold change",MDA-MB-231 cells [3]; increase,2.9 fold
"O=C(COc1ccc(C2=Nn3c(nnc3-c3ccccc3)SC2)cc1)NCCCCNC(=O)COc1ccc(C2=Nn3c(nnc3-c3ccccc3)SC2)cc1 [8j, N,N′-(Butane-1,4-diyl)bis(2-(4-(3-phenyl-7H-[1,2,4]triazolo[3,4-b][1,3,4]thiadiazin-6-yl)phenoxy)acetamide)]",IC50,MCF-7,14.9 µM
"O=C(COc1ccccc1C1=Nn2c(nnc2-c2ccccc2)SC1)NCCCCNC(=O)COc1ccccc1C1=Nn2c(nnc2-c2ccccc2)SC1 [8k, N,N′-(Butane-1,4-diyl)bis(2-(2-(3-phenyl-7H-[1,2,4]triazolo[3,4-b][1,3,4]thiadiazin-6-yl)phenoxy)acetamide)]",IC50,MCF-7,13.1 µM
"O=C(COc1ccccc1C1=Nn2cnnc2SC1)NCCCCNC(=O)COc1ccccc1C1=Nn2cnnc2SC1 [8l, N,N′-(Butane-1,4-diyl)bis(2-(2-(7H-[1,2,4]triazolo[3,4-b][1,3,4]thiadiazin-6-yl)phenoxy)-acetamide)]",IC50,MCF-7,5.31 µM
same,IC50,PARP-1,0.00687 µM
same,IC50,EGFR,0.0789 µM
"O=C(COc1ccc(-c2cnc3ccccc3n2)cc1)NCCNC(=O)COc1ccc(-c2cnc3ccccc3n2)cc1 [10a, N,N′-(Ethane-1,2-diyl)bis(2-(4-(quinoxalin-2-yl)phenoxy)acetamide)]",IC50,MCF-7,32 µM
same,IC50,MDA-MB-231,≥ 50 µM
"Cc1cc2ncc(-c3ccc(OCC(=O)NCCNC(=O)COc4ccc(-c5cnc6cc(C)c(C)cc6n5)cc4)cc3)nc2cc1C [10b, N,N′-(Ethane-1,2-diyl)bis(2-(4-(6,7-dimethylquinoxalin-2-yl)phenoxy)acetamide)]",IC50,MCF-7,≥ 50 µM
"O=C(COc1ccccc1-c1cnc2ccccc2n1)NCCNC(=O)COc1ccccc1-c1cnc2ccccc2n1 [10c, N,N′-(Ethane-1,2-diyl)bis(2-(2-(quinoxalin-2-yl)phenoxy)acetamide)]",IC50,MCF-7,7.61 µM
"O=C(COc1ccc(-c2cnc3ccccc3n2)cc1)NCCCNC(=O)COc1ccc(-c2cnc3ccccc3n2)cc1 [10d, N,N′-(Propane-1,3-diyl)bis(2-(4-(quinoxalin-2-yl)phenoxy)acetamide)]",IC50,MCF-7,23.2 µM
same,IC50,MDA-MB-231,≥ 50 µM
"Cc1cc2ncc(-c3ccccc3OCC(=O)NCCCCNC(=O)COc3ccccc3-c3cnc4cc(C)c(C)cc4n3)nc2cc1C [10e, N,N′-(Butane-1,4-diyl)bis(2-(2-(6,7-dimethylquinoxalin-2-yl)phenoxy)acetamide)]",IC50,MCF-7,31.2 µM
"C#Cc1cccc(Nc2ncnc3cc(OCCOC)c(OCCOC)cc23)c1 [Erlotinib, reference compound]",IC50,MCF-7,0.32 µM
